Values after ≈ are worked out from the molar mass of the structure shown.
What was measured:
Format in all cases: functional
[1] = system: Bacillus cereus; test: Antibacterial activity against Bacillus cereus N258 after 18 hrs by agar dilution method; settings: N258, 18 h
Summary of the method: (§1)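 Agar-dilution MIC against Gram-positive strains. Compounds in DMSO, geometric dilutions giving final 100−0.75 mg/L in Mueller Hinton agar. Strains grown 18 h at 37 °C in trypticase soy broth, diluted in sterile water, spotted by Steers inoculator (about 1000 UFC/spot). Plates incubated 18 h at 37 °C; DMSO blank; ofloxacin positive control. MIC = lowest concentration with no visible growth.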

[2] = system: Listeria monocytogenes; test: Antibacterial activity against Listeria monocytogenes CIP 103575 after 18 hrs by agar dilution method; settings: CIP 103575, 18 h; summary of the method: as §1
[3] = system: Staphylococcus epidermidis; test: Antibacterial activity against Staphylococcus epidermidis CIP 53124 after 18 hrs by agar dilution method; settings: CIP 53124, 18 h; summary of the method: as §1
[4] = system: Enterococcus casseliflavus; test: Antibacterial activity against Enterococcus casseliflavus N487 after 18 hrs by agar dilution method; settings: N487, 18 h; summary of the method: as §1
[5] = system: Enterococcus faecium; test: Antibacterial activity against Enterococcus faecium N733 after 18 hrs by agar dilution method; settings: N733, 18 h; summary of the method: as §1
[6] = system: Enterococcus gallinarum; test: Antibacterial activity against Enterococcus gallinarum N489 after 18 hrs by agar dilution method; settings: N489, 18 h; summary of the method: as §1
[7] = system: MRC5; test: Cytotoxicity against human MRC5 cells assessed as growth inhibition at 10^-5 M after 72 hrs by MTS assay relative to control; settings: MRC5, 72 h, read-out: GI
Summary of the method: (§2)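 Cells from ATCC; HCT-116 grown in RPMI 1640 and MRC5 in DMEM, each with 10% FCS and 1% glutamine, 37 °C, 5% CO2. Seeded at 2.5 × 10^3 cells/well, cultured 24 h, then exposed to compounds at 1 and 10 μM final for 72 h. MTS read-out, absorbance 490 nm; percent index from treated/control OD490 × 100, three experiments.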

[8] = system: Staphylococcus aureus; test: Antibacterial activity against Staphylococcus aureus CIP 53154 after 18 hrs by agar dilution method; settings: CIP 53154, 18 h; summary of the method: as §1
[9] = system: Corynebacterium striatum; test: Antibacterial activity against Corynebacterium striatum N840 after 18 hrs by agar dilution method; settings: N840, 18 h; summary of the method: as §1
[10] = system: Enterococcus faecalis; test: Antibacterial activity against Enterococcus faecalis N520 after 18 hrs by agar dilution method; settings: N520, 18 h; summary of the method: as §1
[11] = system: Staphylococcus saprophyticus; test: Antibacterial activity against Staphylococcus saprophyticus E260 after 18 hrs by agar dilution method; settings: E260, 18 h; summary of the method: as §1
[12] = system: HCT-116; test: Cytotoxicity against human HCT116 cells assessed as growth inhibition at 10^-5 M after 72 hrs by MTS assay relative to control; settings: HCT-116, 72 h, read-out: GI; summary of the method: as §2
[13] = system: Staphylococcus haemolyticus; test: Antibacterial activity against Staphylococcus haemolyticus CIP 8156 after 18 hrs by agar dilution method; settings: CIP 8156, 18 h; summary of the method: as §1
[14] = system: Streptococcus agalactiae; test: Antibacterial activity against Streptococcus agalactiae CIP 103227 after 18 hrs by agar dilution method; settings: ATCC 13813, 18 h; summary of the method: as §1
[15] = system: Enterococcus faecalis; test: Antibacterial activity against Enterococcus faecalis CIP 104676 after 18 hrs by agar dilution method; settings: CIP 104676, 18 h; summary of the method: as §1
[16] = system: Enterococcus faecalis; test: Antibacterial activity against Enterococcus faecalis CIP 103214 after 18 hrs by agar dilution method; settings: CIP 103214, 18 h; summary of the method: as §1
[17] = system: Listeria monocytogenes; test: Antibacterial activity against Listeria monocytogenes N851 after 18 hrs by agar dilution method; settings: N851, 18 h; summary of the method: as §1
[18] = system: Enterococcus hirae; test: Antibacterial activity against Enterococcus hirae CIP 5855 after 18 hrs by agar dilution method; settings: CIP 5855, 18 h; summary of the method: as §1
[19] = system: Staphylococcus aureus; test: Antibacterial activity against Staphylococcus aureus CIP 483 after 18 hrs by agar dilution method; settings: CIP 483, 18 h; summary of the method: as §1
[20] = system: Enterococcus faecium; test: Antibacterial activity against Enterococcus faecium CIP 103014 after 18 hrs by agar dilution method; settings: CIP 103014, 18 h; summary of the method: as §1
[21] = system: Listeria monocytogenes; test: Antibacterial activity against Listeria monocytogenes N836 after 18 hrs by agar dilution method; settings: N836, 18 h; summary of the method: as §1
[22] = system: Staphylococcus aureus; test: Antibacterial activity against Staphylococcus aureus ATCC 9144 oxford after 18 hrs by agar dilution method; summary of the method: as §1
[23] = system: Staphylococcus aureus; test: Antibacterial activity against Staphylococcus aureus CIP 5710 after 18 hrs by agar dilution method; settings: CIP 5710, 18 h; summary of the method: as §1
[24] = system: Enterococcus gallinarum; test: Antibacterial activity against Enterococcus gallinarum N492 after 18 hrs by agar dilution method; settings: N492, 18 h; summary of the method: as §1
[25] = system: Staphylococcus aureus; test: Antibacterial activity against Staphylococcus aureus ATCC 25923 after 18 hrs by agar dilution method; settings: ATCC 25923, 18 h; summary of the method: as §1
[26] = system: Enterococcus casseliflavus; test: Antibacterial activity against Enterococcus casseliflavus CIP 103018 after 18 hrs by agar dilution method; settings: CIP 103018, 18 h; summary of the method: as §1
[27] = system: Enterococcus faecium; test: Antibacterial activity against Enterococcus faecium N507 after 18 hrs by agar dilution method; settings: N507, 18 h; summary of the method: as §1
[28] = system: HCT-116; test: Cytotoxicity against human HCT116 cells assessed as growth inhibition at 10^-6 M after 72 hrs by MTS assay relative to control; settings: HCT-116, 72 h, read-out: GI; summary of the method: as §2
[29] = system: MRC5; test: Cytotoxicity against human MRC5 cells assessed as growth inhibition at 10^-6 M after 72 hrs by MTS assay relative to control; settings: MRC5, 72 h, read-out: GI; summary of the method: as §2
[30] = system: Enterococcus gallinarum; test: Antibacterial activity against Enterococcus gallinarum CIP 105985 after 18 hrs by agar dilution method; settings: CIP 105985, 18 h; summary of the method: as §1
[31] = system: Enterococcus durans; test: Antibacterial activity against Enterococcus durans CIP 104999 after 18 hrs by agar dilution method; settings: CIP 104999, 18 h; summary of the method: as §1
[32] = system: Enterococcus faecium; test: Antibacterial activity against Enterococcus faecium N823 after 18 hrs by agar dilution method; settings: N823, 18 h; summary of the method: as §1
[33] = system: Bacillus cereus; test: Antibacterial activity against Bacillus cereus N349 after 18 hrs by agar dilution method; settings: N349, 18 h; summary of the method: as §1
[34] = system: Staphylococcus intermedius; test: Antibacterial activity against Staphylococcus intermedius N987 after 18 hrs by agar dilution method; settings: N987, 18 h; summary of the method: as §1
[35] = system: Mammaliicoccus sciuri; test: Antibacterial activity against Staphylococcus sciuri N993 after 18 hrs by agar dilution method; settings: N993, 18 h; summary of the method: as §1
[36] = system: Bacillus spizizenii; test: Antibacterial activity against Bacillus subtilis ATCC 6633 after 18 hrs by agar dilution method; settings: ATCC 6633, 18 h; summary of the method: as §1
[37] = system: Enterococcus faecalis; test: Antibacterial activity against Enterococcus faecalis N518 after 18 hrs by agar dilution method; settings: N518, 18 h; summary of the method: as §1
[38] = system: Bacillus cereus; test: Antibacterial activity against Bacillus cereus N190 after 18 hrs by agar dilution method; settings: N190, 18 h; summary of the method: as §1
[39] = system: Enterococcus faecium; test: Antibacterial activity against Enterococcus faecium N490 after 18 hrs by agar dilution method; settings: N490, 18 h; summary of the method: as §1
[40] = system: Enterococcus faecium; test: Antibacterial activity against Enterococcus faecium CIP 107387 after 18 hrs by agar dilution method; settings: CIP 107387, 18 h; summary of the method: as §1
[41] = system: Staphylococcus aureus; test: Antibacterial activity against Staphylococcus aureus CIP 7625 after 18 hrs by agar dilution method; settings: CIP 7625, 18 h; summary of the method: as §1
[42] = system: Staphylococcus aureus; test: Antibacterial activity against Staphylococcus aureus CIP 53156 after 18 hrs by agar dilution method; settings: CIP 53156, 18 h; summary of the method: as §1
[43] = system: Listeria monocytogenes; test: Antibacterial activity against Listeria monocytogenes N783 after 18 hrs by agar dilution method; settings: N783, 18 h; summary of the method: as §1
[44] = system: Staphylococcus aureus; test: Antibacterial activity against Staphylococcus aureus CRBIP 2121 after 18 hrs by agar dilution method; settings: CRBIP 2121, 18 h; summary of the method: as §1
[45] = system: Listeria innocua; test: Antibacterial activity against Listeria innocua E044 after 18 hrs by agar dilution method; settings: E044, 18 h; summary of the method: as §1
[46] = system: Bacillus cereus; test: Antibacterial activity against Bacillus cereus CIP 6624 after 18 hrs by agar dilution method; settings: CIP 6624, 18 h; summary of the method: as §1
[47] = system: Enterococcus faecalis; test: Antibacterial activity against Enterococcus faecalis N491 after 18 hrs by agar dilution method; settings: N491, 18 h; summary of the method: as §1
[48] = system: Staphylococcus saprophyticus; test: Antibacterial activity against Staphylococcus saprophyticus CIP 76125 after 18 hrs by agar dilution method; settings: CIP 76125, 18 h; summary of the method: as §1
[49] = system: Staphylococcus lugdunensis; test: Antibacterial activity against Staphylococcus lugdunensis ATCC 43809 after 18 hrs by agar dilution method; settings: ATCC 43809, 18 h; summary of the method: as §1
[50] = system: Enterococcus avium; test: Antibacterial activity against Enterococcus avium CIP 104053 after 18 hrs by agar dilution method; settings: CIP 104053, 18 h; summary of the method: as §1

SMILES: C=C1CC[C@H]2C(C)(C)CCC[C@]2(C)[C@H]1C[C@@H](O)C1=CC(=O)OC1
- MIC [1]: ≤ 188 µM
- MIC [2]: > 188 µM
- MIC [3]: > 188 µM
- MIC [4]: > 188 µM
- MIC [5]: 50 µM (≈ 15.9 µg/mL)
- MIC [6]: > 188 µM
- inhibition of growth at 10 µM [7]: 86%
- MIC [8]: > 188 µM
- MIC [9]: > 188 µM
- MIC [10]: 50 µM (≈ 15.9 µg/mL)
- MIC [11]: > 188 µM
- inhibition of growth at 10 µM [12]: 68%
- MIC [13]: > 188 µM
- MIC [14]: 50 µM (≈ 15.9 µg/mL)
- MIC [15]: 50 µM (≈ 15.9 µg/mL)
- MIC [16]: 50 µM (≈ 15.9 µg/mL)
- MIC [17]: > 188 µM
- MIC [18]: > 188 µM
- MIC [19]: > 188 µM
- MIC [20]: > 188 µM
- MIC [21]: > 188 µM
- MIC [22]: > 188 µM
- MIC [23]: > 188 µM
- MIC [24]: > 188 µM
- MIC [25]: > 188 µM
- MIC [26]: > 188 µM
- MIC [27]: 50 µM (≈ 15.9 µg/mL)
- inhibition of growth at 1 µM [28]: 3%
- inhibition of growth at 1 µM [29]: 34%
- MIC [30]: > 188 µM
- MIC [31]: 50 µM (≈ 15.9 µg/mL)
- MIC [32]: 50 µM (≈ 15.9 µg/mL)
- MIC [33]: ≤ 188 µM
- MIC [34]: > 188 µM
- MIC [35]: > 188 µM
- MIC [36]: > 188 µM
- MIC [37]: 50 µM (≈ 15.9 µg/mL)
- MIC [38]: ≤ 188 µM
- MIC [39]: ≤ 188 µM
- MIC [40]: > 188 µM
- MIC [41]: > 188 µM
- MIC [42]: > 188 µM
- MIC [43]: > 188 µM
- MIC [44]: > 188 µM
- MIC [45]: > 188 µM
- MIC [46]: ≤ 188 µM
- MIC [47]: 50 µM (≈ 15.9 µg/mL)
- MIC [48]: > 188 µM
- MIC [49]: > 188 µM
- MIC [50]: > 188 µM
